Measurements of several laboratories.
Lines come from different studies, so protocols differ.
Target: Dual specificity protein kinase CLK1 (CLK1, Homo sapiens, UniProt P49759)
Technique: competition with immobilised ligand

O=C(c1ccc(Nc2ncc(Cl)c(-c3cc4ccccc4s3)n2)cc1)N1CCC(N2CCCC2)CC1  remaining binding (binding; 1 µM): 3%
c1cncc(-c2cccc(Nc3nccc(NC4CCCCC4)n3)c2)c1  remaining binding (binding; 10 µM): 1.1%
CN(CCCC(F)(F)F)c1nccc(-c2cnn3ncccc23)n1  remaining binding (binding; 1 µM): 43%
CNC(=O)c1ccccc1Nc1cc(Nc2ccc(N3CCOCC3)cc2OC)ncc1C(F)(F)F  remaining binding (binding; 1 µM): < 10%
O=C(c1ccc(Nc2ncc(Cl)c(-c3ccc(Cl)s3)n2)cc1)N1CCC(N2CCCC2)CC1  remaining binding (binding; 1 µM): 3.9%
C=CC(=O)N1CCC(C(=O)NCC(=O)N2CCN(c3nc(-c4cnc(N)nc4C(F)F)nc(N4CCOCC4)n3)CC2)CC1  remaining binding (binding; 1 µM): 93%
C[C@H](c1ccnc(Nc2nc3ccc(-c4cc(N(C)C)ncn4)cc3[nH]2)c1)N1CCN(C(=O)CC(F)(F)F)CC1  remaining binding (cell-free assay; 0.1 µM): 90%
O=C(Nc1c[nH]nc1C(=O)NC1CCNCC1)c1cc(F)cc(F)c1  remaining binding (binding; 1 µM): 100%
CS(=O)(=O)N1CCCC(NC(=O)[C@H](CCC2CCCCC2)NC(=O)c2ccc(CNc3ncnc4c3nnn4-c3ccccc3)cc2)C1 (some centres unmarked)  remaining binding (cell-free assay; 0.1 µM): 87%
Nc1ncc2c(n1)-c1c([nH]c3ccc(C#CC4CC4)cc13)CCCC2  remaining binding (binding; 1 µM): 100%
COc1cc(-c2cn(C3CCc4c(F)cccc4N(CC(F)(F)F)C3=O)nn2)ccc1-n1cnc(C)c1 (centres unmarked)  remaining binding (cell-free assay; 1 µM): 77%
CNC(=O)[C@@H]1CC[C@@H](n2c(-c3ccc4cnccc4c3)nc3ccc(C(=O)NCc4cccc(C(N)=O)c4)cc32)C1  remaining binding (binding; 1 µM): 98%
O=C(c1ccc(Nc2nccc(-c3cc4ccccc4s3)n2)cc1)N1CCC(N2CCCC2)CC1  remaining binding (binding; 1 µM): 13%
Cc1cc(C)c(-n2ccn3nc(-c4cccnc4)cc23)cc1NC(=O)c1cc(C#N)cc(S(F)(F)(F)(F)F)c1  remaining binding (cell-free assay; 0.1 µM): 96.2%
